Assay [1] has as its system Rattus norvegicus. As to the kind of experiment: Inhibition of ethanol induced gastric lesions in the rat following p.o. administration. It counts as functional. The note with it: Stomach, po. The gist of the method:
(§1)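 Male Sprague-Dawley rats (200–300 g) were fasted 24 h and dosed orally at 2 mL/kg, 30 min before 1 mL of 100% ethanol per rat. Animals were killed 1 h later, and stomachs were formalin-fixed, opened along the greater curvature and examined for lesions. ED50 is the dose giving 50% lesion inhibition versus control, derived by linear regression from three dose groups of eight rats each.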

For assay [2], the species on record is Rattus norvegicus. The experiment in a line: Antiaggregatory activity is expressed as dose that inhibit rat platelet aggregation induced by collagen by 50% of that of the control. It counts as functional. The method in brief: (§2)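 Male Wistar rats (250–350 g) under ether anesthesia were bled from the abdominal aorta into 0.1 volume 3.13% sodium citrate. Aggregation was induced by collagen (final 5 μg/mL) and read in an aggregometer at 37 °C with stirring. The IC50 is the concentration inhibiting aggregation by 50% versus control, derived by linear regression from three dose groups of five or six animals (mean ± SEM).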

For assay [3], the system named is Rattus norvegicus. As to the kind of experiment: Dose that reduces mean blood pressure by 15 mmHg (peak effect) in rat administered intravenously. It is filed as functional. The gist of the method:
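Male Wistar rats (200–300 g) were anesthetized with urethane. Compound was given iv via the femoral vein, and blood pressure was recorded by transducer through a femoral artery catheter. MBP15 is the dose lowering mean blood pressure by 15 mmHg at peak effect, derived by linear regression from three dose groups of five or six animals (mean ± SEM).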

For assay [4], the system named is Rattus norvegicus. As to the kind of experiment: Inhibition of ethanol induced gastric lesions in the rat following p.o. administration; No effect. It counts as functional, organism-based. The note with it: Stomach. The gist of the method:
as §1

For assay [5], the species on record is Rattus norvegicus. As to the kind of experiment: Relative potency for organ protection. It counts as functional. The method in brief: (§3)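 Relative potencies were calculated against PGE2 from the rat oral ED50 for ethanol-induced gastric lesions and the iv MBP15 hypotension dose. The ratio is organ-protective relative potency divided by hypotensive relative potency, with PGE2 set to 1.0.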

The species named for assay [6] is Rattus norvegicus. As to the kind of experiment: Relative potency for hypotension. It counts as functional.
Assay [7] is filed under the species Rattus norvegicus. The experiment in a line: Antiaggregatory activity is expressed as dose that inhibit rat platelet aggregation induced by collagen by 50% of that of the control; No effect. It is filed as functional. The method in brief:
as §2

For assay [8], the species on record is Rattus norvegicus. As to the kind of experiment: Relative potency for hypotension in rats. It counts as functional.
The species named for assay [9] is Rattus norvegicus. As to the kind of experiment: Relative potency for antiaggregation in rats. It is filed as functional. The gist of the method:
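Antiaggregation relative potency was calculated against PGI2 from the IC50 for collagen-induced (5 μg/mL) aggregation of citrated rat blood, measured at 37 °C.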

Assay [10] is filed under the species Rattus norvegicus. As to the kind of experiment: Relative potency for organ protection in rats. It is filed as functional. The gist of the method:
as §3

A short description of assay [11]: Ratio of relative potencies of organ protection/ hypotension to that of PGE-2 in rats. It counts as functional. The method in brief:
as §3

Values after ≈ are worked out from the molar mass of the structure shown.

Consider `O=C(O)COCCC1=C[C@H]2C[C@@H](O)[C@H](/C=C/[C@@H](O)C3Cc4ccccc4C3)C2C1` (stereo not given in full), for which the 50% effect level in the assay on Rattus norvegicus [1] (ED50) was put at a dose of 0.0274 mg/kg. In addition, the midpoint of inhibition in the assay filed under Rattus norvegicus [2], the IC50, lay at 0.0567 mg/L (≈ 0.142 µM). Further, the “Dose lowering mean blood pressure by 15 mmHg” value in the assay with Rattus norvegicus [3] stood at 0.0022 mg/kg.

Regarding `O=C(O)CCC/C=C1\CC2C[C@@H](O)[C@H](/C=C/[C@@H](O)c3ccc4c(c3)OCO4)C2C1` (stereo not given in full), the IC50 (commonly the concentration that gives 50% inhibition) in the assay filed under Rattus norvegicus [2] was above 1 mg/L. Moreover, in the assay on Rattus norvegicus [3], the “Dose lowering mean blood pressure by 15 mmHg” value is above 0.1 mg/kg. Further, the ED50 (usually the midpoint of the dose-response relation) in the assay on Rattus norvegicus [4] was “No effect”.

`CC1([C@H](O)/C=C/[C@@H]2C3C/C(=C/CCCC(=O)O)CC3C[C@H]2O)COc2ccccc2O1` (stereo not given in full): the 50% effect level in the assay on Rattus norvegicus [1] (ED50) was put at a dose of 0.0142 mg/kg. In the assay listed under Rattus norvegicus [2], the IC50 turned out to be 0.221 mg/L (≈ 0.516 µM). In the assay with Rattus norvegicus [3], the “Dose lowering mean blood pressure by 15 mmHg” value is 0.0036 mg/kg.

`O=C(O)CCC/C=C1\CC2C[C@@H](O)[C@H](/C=C/[C@@H](O)c3ccc4c(c3)OCCO4)C2C1` (stereo not given in full) gave an ED50 with Rattus norvegicus [1] above 0.3 mg/kg. Also, the IC50 in the assay listed under Rattus norvegicus [2] is above 1 mg/L. Besides, in the assay with Rattus norvegicus [3], the “Dose lowering mean blood pressure by 15 mmHg” value is above 0.1 mg/kg.

Take `O=C(O)CCC/C=C1\CC2C[C@@H](O)[C@H](CC[C@@H](O)C3Cc4ccccc4C3)C2C1` (stereo not given in full): the IC50 in the assay filed under Rattus norvegicus [2] worked out at 0.0764 mg/L (≈ 0.192 µM). In the assay with Rattus norvegicus [3], the “Dose lowering mean blood pressure by 15 mmHg” value was found to be 0.035 mg/kg. Besides, the ED50 result in the assay with Rattus norvegicus [4] is “No effect”.

As to `O=C(O)CCC/C=C1\CC2C[C@@H](O)[C@H](/C=C/[C@@H](O)CC3COc4ccccc4O3)C2C1` (stereo not given in full), the ED50 in the assay on Rattus norvegicus [1] was above 0.3 mg/kg. The molecule also displayed an IC50 in the assay listed under Rattus norvegicus [2] of 0.324 mg/L (≈ 0.755 µM). Moreover, the “Dose lowering mean blood pressure by 15 mmHg” value in the assay with Rattus norvegicus [3] amounted to 0.044 mg/kg.

Consider `CCCCC[C@H](O)/C=C/[C@H]1[C@H](O)CC(=O)[C@@H]1C/C=C\CCCC(=O)O` [DINOPROSTONE], for which the Relative potency in the assay filed under Rattus norvegicus [5] and in the assay listed under Rattus norvegicus [6] was 1 each time. This molecule also had a 50% effective dose (ED50) in the assay on Rattus norvegicus [1] of 0.0341 mg/kg. Besides, the “Dose lowering mean blood pressure by 15 mmHg” value in the assay with Rattus norvegicus [3] turned out to be 0.0012 mg/kg. In addition, the half-maximal inhibitory concentration (IC50) entry in the assay listed under Rattus norvegicus [7] is “Not Active”.

The molecule `O=C(O)COC/C=C1\CC2C[C@@H](O)[C@H](/C=C/[C@@H](O)C3Cc4ccccc4C3)C2C1` (stereo not given in full) gave an ED50 in the assay with Rattus norvegicus [1] of 0.0675 mg/kg. The IC50 in the assay filed under Rattus norvegicus [2] is 0.0153 mg/L (≈ 0.0384 µM). Besides, in the assay on Rattus norvegicus [3], the “Dose lowering mean blood pressure by 15 mmHg” value was 0.0038 mg/kg. For the same molecule, the Relative potency in the assay filed under Rattus norvegicus [8] turned out to be 0.08; in the assay filed under Rattus norvegicus [9] it was 0.23.

For `O=C(O)CCC/C=C1\CC2C[C@@H](O)[C@H](/C=C/[C@@H](O)C3Cc4ccc(Cl)cc4C3)C2C1` (stereo not given in full), the ED50 in the assay with Rattus norvegicus [1] was above 0.3 mg/kg. The molecule also showed an IC50 in the assay listed under Rattus norvegicus [2] of 0.407 mg/L (≈ 0.945 µM). Besides, the “Dose lowering mean blood pressure by 15 mmHg” value in the assay on Rattus norvegicus [3] is above 0.1 mg/kg.

For the molecule `COc1ccc2c(c1)OCC([C@H](O)/C=C/[C@@H]1C3C/C(=C/COCC(=O)O)CC3C[C@H]1O)O2` (stereo not given in full), the IC50 in the assay filed under Rattus norvegicus [2] was above 1 mg/L. In addition, the “Dose lowering mean blood pressure by 15 mmHg” value in the assay with Rattus norvegicus [3] is 0.0062 mg/kg. Also, the ED50 entry in the assay on Rattus norvegicus [4] is “No effect”.

In the assay with Rattus norvegicus [1], `COc1ccc2c(c1)CC([C@H](O)/C=C/[C@@H]1C3C/C(=C/CCCC(=O)O)CC3C[C@H]1O)C2` (stereo not given in full) came in with an ED50 of 0.0143 mg/kg. The molecule also yielded an IC50 in the assay filed under Rattus norvegicus [2] of 0.0705 mg/L (≈ 0.165 µM). For the same molecule, the “Dose lowering mean blood pressure by 15 mmHg” value with Rattus norvegicus [3] was 0.006 mg/kg.

The molecule `COc1ccc2c(c1)OCC([C@H](O)/C=C/[C@@H]1C3C/C(=C/CCCC(=O)O)CC3C[C@H]1O)O2` (stereo not given in full) had an ED50 with Rattus norvegicus [1] of 0.0021 mg/kg. This molecule also showed an IC50 in the assay filed under Rattus norvegicus [2] of 0.355 mg/L (≈ 0.799 µM). Moreover, in the assay on Rattus norvegicus [3], the “Dose lowering mean blood pressure by 15 mmHg” value is 0.0035 mg/kg. Further, the Relative potency in the assay listed under Rattus norvegicus [10] is reported as 16.2; in the assay listed under Rattus norvegicus [8], 0.3. In addition, in [11], the Ratio worked out at 47.6.

With `O=C(O)COCCC1=C[C@H]2C[C@@H](O)[C@H](/C=C/[C@@H](O)C3COc4ccccc4O3)C2C1` (stereo not given in full), in the assay on Rattus norvegicus [1], the ED50 turned out to be 0.0085 mg/kg. Moreover, in the assay filed under Rattus norvegicus [2], the IC50 amounted to 0.0531 mg/L (≈ 0.128 µM). In the assay with Rattus norvegicus [3], the “Dose lowering mean blood pressure by 15 mmHg” value was 0.0017 mg/kg.

Molecule `Cc1ccc2c(c1)OCC([C@H](O)/C=C/[C@@H]1C3C/C(=C/CCCC(=O)O)CC3C[C@H]1O)O2` (stereo not given in full) registered an ED50 in the assay on Rattus norvegicus [1] of 0.11 mg/kg. In addition, the IC50 in the assay filed under Rattus norvegicus [2] amounted to 0.647 mg/L (≈ 1.51 µM). In addition, the “Dose lowering mean blood pressure by 15 mmHg” value in the assay with Rattus norvegicus [3] was 0.013 mg/kg.

Molecule `O=C(O)CCC/C=C1\CC2C[C@@H](O)[C@H](/C=C/[C@@H](O)C3COc4ccccc4O3)C2C1` (stereo not given in full) returned a 50% effective dose (ED50) with Rattus norvegicus [1] of 0.0045 mg/kg. For the same molecule, the IC50 in the assay filed under Rattus norvegicus [2] was 0.324 mg/L (≈ 0.781 µM). Besides, the “Dose lowering mean blood pressure by 15 mmHg” value in the assay with Rattus norvegicus [3] turned out to be 0.002 mg/kg. The Relative potency in the assay filed under Rattus norvegicus [10] is reported as 7.6; in the assay listed under Rattus norvegicus [8] it was 0.6. Further, the Ratio in [11] stood at 12.7.

The values above are taken from ChEMBL document CHEMBL1124572, “Synthesis and biological activity of novel carbacyclins having bicyclic substituents on the omega-chain” (J Med Chem, 1989).
